Drawing on paper PMC4210126 (ACS Chemical Neuroscience, 2014), this text covers logD and LipE for one compound.

One data set in a line: Measurement of LogD. The data set is classed as physicochemical. Particulars: n-octanol/sodium phosphate buffer, pH 7.4. The method, boiled down: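 Partition of each carbon-11-labelled test compound between n-octanol and sodium phosphate buffer (pH 7.4), run at room temperature. Radioactivity distribution between the phases gives logD.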
The next data set deals with human HAB TSPO (Homo sapiens, UniProt P30536). The data set is classed as binding. The settings on record: pKi – logD for human cerebellum HAB.
human HAB TSPO, sequence (P30536 whole entry): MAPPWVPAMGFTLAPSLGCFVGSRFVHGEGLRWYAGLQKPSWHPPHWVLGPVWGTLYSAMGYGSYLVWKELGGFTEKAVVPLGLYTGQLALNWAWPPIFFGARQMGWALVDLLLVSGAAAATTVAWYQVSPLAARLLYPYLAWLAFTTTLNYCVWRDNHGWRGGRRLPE

One may read the logD as the decadic logarithm of the distribution of all forms, ionised or not, between an organic phase and buffer at a given pH. Low values mean a more hydrophilic compound, high ones a more lipophilic compound. In “Measurement of LogD”, `CCC(C)N(C)C(=O)c1cc2ccccc2c(-c2ccccc2Cl)n1` (centres unmarked) [Ligand 1] yielded a logD of 3.97 ± 0.18. The compound further gave a LipE on human HAB TSPO of 4.37.
